Several values for one entry are separate records, joined by “and”; a condition that tells them apart may be missing. Equal entries are not always repeated.
Columns and labels:
[1] = tested on: MDA-MB-231; assay: Cytotoxicity against human MDA-MB-231 cells assessed as growth inhibition after 72 hrs by SRB assay; format: functional
Method in brief: (§1)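 SRB assay per NCI protocol: 2 × 10^3 cells/well seeded, compounds in DMSO/media added next day (day 0) in quadruplicate at 1 nM–10 μM final, DMSO <0.1%. After 72 h, TCA fixation overnight at 4°C, 0.4% SRB 1 h, dye dissolved in 10 mM Tris, A690 read; day 0 absorbance subtracted. GI50 = concentration giving 50% drop in net growth, mean of three experiments.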

[2] = tested on: PC-3; assay: Cytotoxicity against human PC3 cells assessed as growth inhibition after 72 hrs by SRB assay; format: functional; method in brief: as §1
[3] = tested on: NCI-H23; assay: Cytotoxicity against human NCI-H23 cells assessed as growth inhibition after 72 hrs by SRB assay; format: functional; method in brief: as §1
[4] = tested on: NUGC-3; assay: Cytotoxicity against human NUGC3 cells assessed as growth inhibition after 72 hrs by SRB assay; format: functional; method in brief: as §1
[5] = tested on: HCT-15; assay: Cytotoxicity against human HCT15 cells assessed as growth inhibition after 72 hrs by SRB assay; format: functional; method in brief: as §1
[6] = tested on: ACHN; assay: Cytotoxicity against human ACHN cells assessed as growth inhibition after 72 hrs by SRB assay; format: functional; method in brief: as §1
[7] = biological target: T1, DNA topoisomerase 1 (Homo sapiens) (UniProt P11387); assay: Inhibition of recombinant human DNA topoisomerase 1 at 20 uM using supercoiled pBR322 DNA as substrate after 30 mins by densitometric analysis relative to control
T1 sequence (whole entry): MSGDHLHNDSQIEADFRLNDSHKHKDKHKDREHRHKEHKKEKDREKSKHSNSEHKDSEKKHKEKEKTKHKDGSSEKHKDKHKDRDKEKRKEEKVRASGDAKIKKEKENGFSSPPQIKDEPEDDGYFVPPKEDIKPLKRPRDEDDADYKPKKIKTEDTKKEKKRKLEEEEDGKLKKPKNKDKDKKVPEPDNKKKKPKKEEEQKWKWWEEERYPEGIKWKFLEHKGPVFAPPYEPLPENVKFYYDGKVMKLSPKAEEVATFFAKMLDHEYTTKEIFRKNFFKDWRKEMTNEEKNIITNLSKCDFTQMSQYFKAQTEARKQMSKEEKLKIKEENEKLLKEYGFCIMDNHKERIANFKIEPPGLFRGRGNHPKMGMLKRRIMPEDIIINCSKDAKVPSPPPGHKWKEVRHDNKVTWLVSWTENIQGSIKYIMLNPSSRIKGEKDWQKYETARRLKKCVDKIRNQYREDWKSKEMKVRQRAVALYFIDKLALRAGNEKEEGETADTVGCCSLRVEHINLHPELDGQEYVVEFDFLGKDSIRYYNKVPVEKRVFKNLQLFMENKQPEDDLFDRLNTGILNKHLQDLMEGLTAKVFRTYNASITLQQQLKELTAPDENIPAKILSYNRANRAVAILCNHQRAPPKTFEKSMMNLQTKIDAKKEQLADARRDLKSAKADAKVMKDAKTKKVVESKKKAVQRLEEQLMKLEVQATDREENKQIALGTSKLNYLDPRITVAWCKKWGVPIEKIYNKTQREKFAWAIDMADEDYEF
Method in brief: (§2)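 Relaxation of 100 ng supercoiled pBR322 by 1 unit recombinant human topo I, 37 °C for 30 min, in 10 mM Tris-HCl pH 7.9, 150 mM NaCl, 0.1% BSA, 1 mM spermidine, 5% glycerol. Stopped with sarcosyl solution, run on 1% agarose/TAE at 15 V for 7 h, ethidium bromide stained, bands quantified by densitometry. Camptothecin as positive control. Compounds first screened at 100 μM; those over 30% inhibition retested at 20 μM.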

[8] = biological target: DNA topoisomerase 2-alpha (Homo sapiens) (UniProt P11388); assay: Inhibition of recombinant human DNA topoisomerase 2-alpha at 100 uM using supercoiled pBR322 DNA as substrate after 30 mins by densitometric analysis relative to control
Sequence of DNA topoisomerase 2-alpha (Homo sapiens) (P11388 whole entry): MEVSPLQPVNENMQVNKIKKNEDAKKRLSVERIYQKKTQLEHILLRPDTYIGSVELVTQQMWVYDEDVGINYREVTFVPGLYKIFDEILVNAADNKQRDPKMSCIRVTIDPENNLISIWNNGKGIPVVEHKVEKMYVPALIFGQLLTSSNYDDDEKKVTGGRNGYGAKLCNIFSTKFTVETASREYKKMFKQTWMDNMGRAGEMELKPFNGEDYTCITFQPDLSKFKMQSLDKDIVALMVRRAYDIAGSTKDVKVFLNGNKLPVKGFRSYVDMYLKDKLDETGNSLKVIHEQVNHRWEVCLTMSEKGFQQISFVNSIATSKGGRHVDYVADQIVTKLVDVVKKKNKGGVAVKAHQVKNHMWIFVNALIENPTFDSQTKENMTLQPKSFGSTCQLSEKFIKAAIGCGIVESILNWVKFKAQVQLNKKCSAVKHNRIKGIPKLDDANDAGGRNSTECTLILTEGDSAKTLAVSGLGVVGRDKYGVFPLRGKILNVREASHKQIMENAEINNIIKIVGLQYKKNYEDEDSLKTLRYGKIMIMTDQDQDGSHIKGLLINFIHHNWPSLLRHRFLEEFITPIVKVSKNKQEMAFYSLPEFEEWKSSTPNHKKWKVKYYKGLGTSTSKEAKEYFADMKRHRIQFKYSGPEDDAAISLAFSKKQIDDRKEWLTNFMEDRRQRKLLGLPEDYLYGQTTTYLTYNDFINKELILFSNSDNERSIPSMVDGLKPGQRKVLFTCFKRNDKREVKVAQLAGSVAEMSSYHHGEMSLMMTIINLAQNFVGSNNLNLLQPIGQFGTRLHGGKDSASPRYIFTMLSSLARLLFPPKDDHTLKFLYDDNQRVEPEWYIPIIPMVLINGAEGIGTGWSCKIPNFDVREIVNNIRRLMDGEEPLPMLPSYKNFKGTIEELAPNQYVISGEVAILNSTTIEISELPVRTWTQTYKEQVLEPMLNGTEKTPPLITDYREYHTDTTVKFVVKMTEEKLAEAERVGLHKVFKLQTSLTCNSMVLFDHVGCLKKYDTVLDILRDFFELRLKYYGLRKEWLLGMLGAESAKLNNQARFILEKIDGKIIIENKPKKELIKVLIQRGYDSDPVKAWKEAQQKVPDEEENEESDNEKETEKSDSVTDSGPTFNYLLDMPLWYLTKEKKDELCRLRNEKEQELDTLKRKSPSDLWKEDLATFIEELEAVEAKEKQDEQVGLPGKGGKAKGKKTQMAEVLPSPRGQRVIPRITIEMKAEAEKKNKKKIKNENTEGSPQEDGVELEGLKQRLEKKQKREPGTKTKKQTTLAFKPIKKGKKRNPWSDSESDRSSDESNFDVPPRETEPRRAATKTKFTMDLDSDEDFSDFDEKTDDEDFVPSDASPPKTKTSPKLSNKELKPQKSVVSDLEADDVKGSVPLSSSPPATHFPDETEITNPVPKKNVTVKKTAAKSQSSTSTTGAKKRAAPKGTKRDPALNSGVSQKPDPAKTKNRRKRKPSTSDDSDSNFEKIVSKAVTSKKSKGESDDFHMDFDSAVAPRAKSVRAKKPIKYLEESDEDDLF
Method in brief: (§3)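 200 ng supercoiled pBR322 with 4 units human topo IIα, 30 min at 30 °C, in 10 mM Tris–HCl pH 7.9, 50 mM NaCl, 5 mM MgCl2, 1 mM EDTA, 1 mM ATP, 15 μg/mL BSA. Stopped with EDTA, run on 1% agarose/TAE at 60 V for 1 h, bands quantified by densitometry. Etoposide as positive control. Screening at 100 μM; above 30% inhibition, retested at 20 μM.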

[9] = biological target: T1, DNA topoisomerase 1 (Homo sapiens); assay: Potency index, ratio of test compound activity to camptothecin activity for recombinant human DNA topoisomerase 1 at 100 uM
[10] = biological target: DNA topoisomerase 2-alpha (Homo sapiens) (UniProt P11388); assay: Potency index, ratio of test compound activity to etoposide activity for recombinant human DNA topoisomerase 2-alpha at 20 uM
[11] = biological target: DNA topoisomerase 2-alpha (Homo sapiens) (UniProt P11388); assay: Inhibition of recombinant human DNA topoisomerase 2-alpha at 20 uM using supercoiled pBR322 DNA as substrate after 30 mins by densitometric analysis relative to control; method in brief: as §3
[12] = biological target: T1, DNA topoisomerase 1 (Homo sapiens); assay: Inhibition of recombinant human DNA topoisomerase 1 at 100 uM using supercoiled pBR322 DNA as substrate after 30 mins by densitometric analysis relative to control; method in brief: as §2

| SMILES | GI50 ([1]; Homo sapiens, MDA-MB-231, 72 h) [nM] | GI50 ([2]; Homo sapiens, PC-3, 72 h) [nM] | GI50 ([3]; Homo sapiens, NCI-H23, 72 h) [nM] | GI50 ([4]; Homo sapiens, NUGC-3, 72 h) [nM] | GI50 ([5]; Homo sapiens, HCT-15, 72 h) [nM] | GI50 ([6]; Homo sapiens, ACHN, 72 h) [nM] | other results |
| --- | --- | --- | --- | --- | --- | --- | --- |
| COc1cccc2c1OCc1c-2nc2cnc3ccccc3c2c1C [listing 1 of 3 here] | 1520 | 1610 | 1560 | 2620 | 1790 | 2190 |  |
| Clc1ccc2c(c1)-c1nc3cnc4ccccc4c3cc1CO2 [listing 1 of 3 here] |  |  |  |  |  |  | GI50 [1]: 1050 nM; GI50 [2]: 1670 nM; GI50 [3]: 900 nM; GI50 [4]: 1160 nM; GI50 [5]: 1090 nM; GI50 [6]: 1080 nM |
| Clc1ccc2c(c1)-c1nc3cnc4ccccc4c3cc1CO2 [listing 2 of 3 here] |  | 1500 | 1180 | 2210 | 1570 |  | GI50 [1]: 2720 nM; GI50 [6]: 2560 nM |
| Cc1ccc2c(c1)-c1nc3cnc4ccccc4c3cc1CO2 | > 10000 | > 10000 | > 10000 | > 10000 | > 10000 | > 10000 |  |
| Cc1ccc(-c2c3c(nc4cnc5ccccc5c24)-c2ccccc2OC3)cc1 [listing 1 of 3 here] |  |  |  |  |  |  | GI50 [1]: 1790 nM; GI50 [2]: 1530 nM; GI50 [3]: 2060 nM; GI50 [4]: 2700 nM; GI50 [5]: 2720 nM; GI50 [6]: 2280 nM |
| COc1ccc(Br)c2c1OCc1c-2nc2cnc3ccccc3c2c1C | > 10000 | > 10000 | > 10000 | > 10000 | > 10000 | > 10000 |  |
| Fc1ccc2c(c1)-c1nc3cnc4ccccc4c3cc1CO2 [listing 1 of 3 here] |  |  |  |  |  |  | inhibition [7]: 4.2%; inhibition [8]: 14.5% and 12.2%; Ratio [9]: 1.32 |
| Cc1c2c(nc3cnc4ccccc4c13)-c1cc(Br)ccc1OC2 | > 10000 | > 10000 | > 10000 | > 10000 | > 10000 | > 10000 |  |
| Cc1ccc(-c2c3c(nc4cnc5ccccc5c24)-c2ccccc2OC3)cc1 [listing 2 of 3 here] |  |  |  |  |  |  | inhibition [7]: 11.1%; Ratio [10]: 1.25; inhibition [11]: 38.3% |
| Cc1ccc(-c2c3c(nc4cnc5ccccc5c24)-c2ccccc2OC3)cc1 [listing 3 of 3 here] |  |  |  | 3850 | 4230 | 2400 | GI50 [1]: 5620 nM; GI50 [2]: 5020 nM; GI50 [3]: > 10000 nM |
| CC(C)(C)c1cc2c(c(C(C)(C)C)c1)OCc1cc3c(cnc4ccccc43)nc1-2 | > 10000 | > 10000 | > 10000 | > 10000 | > 10000 | > 10000 |  |
| Cc1c2c(nc3cnc4ccccc4c13)-c1c(ccc3ccccc13)OC2 | > 10000 | > 10000 | > 10000 | > 10000 | > 10000 | > 10000 |  |
| Cc1ccc2c(c1)-c1nc3cnc4ccccc4c3c(C)c1CO2 | > 10000 | > 10000 | > 10000 | > 10000 | > 10000 | > 10000 |  |
| Fc1ccc2c(c1)-c1nc3cnc4ccccc4c3cc1CO2 [listing 2 of 3 here] | 2200 |  | 1870 | 1850 | 2200 |  | GI50 [2]: 2790 nM; GI50 [6]: 3200 nM |
| Cc1ccc(-c2c3c(nc4cnc5ccccc5c24)-c2cc(Cl)ccc2OC3)cc1 | > 10000 | > 10000 | > 10000 | > 10000 | > 10000 | > 10000 |  |
| COc1cccc2c1C(=O)c1c(O)c3c(c(O)c1C2=O)C[C@@](O)(C(=O)CO)C[C@@H]3O[C@H]1C[C@H](N)[C@H](O)[C@H](C)O1 [DOXORUBICIN] | 68 | 76 | 90 | 86 | 77 | 80 |  |
| Cc1c2c(nc3cnc4ccccc4c13)-c1cc(C(C)(C)C)cc(C(C)(C)C)c1OC2 | > 10000 | > 10000 | > 10000 | > 10000 | > 10000 | > 10000 |  |
| COc1cccc2c1OCc1c-2nc2cnc3ccccc3c2c1C [listing 2 of 3 here] |  |  |  |  |  |  | GI50 [1]: 1670 nM; GI50 [2]: 2060 nM; GI50 [3]: 2390 nM; GI50 [4]: 1560 nM; GI50 [5]: 1290 nM; GI50 [6]: 2010 nM |
| Fc1ccc2c(c1)-c1nc3cnc4ccccc4c3cc1CO2 [listing 3 of 3 here] |  |  |  |  |  |  | GI50 [1]: 1230 nM; GI50 [2]: 1270 nM; GI50 [3]: 1030 nM; GI50 [4]: 1370 nM; GI50 [5]: 1560 nM; GI50 [6]: 1000 nM |
| Cc1c2c(nc3cnc4ccccc4c13)-c1cc(Cl)cc(Cl)c1OC2 | > 10000 | > 10000 | > 10000 | > 10000 | > 10000 | > 10000 |  |
| c1ccc2c(c1)OCc1cc3c(cnc4ccccc43)nc1-2 | > 10000 | > 10000 | > 10000 | > 10000 | > 10000 | > 10000 |  |
| COc1cccc2c1OCc1c-2nc2cnc3ccccc3c2c1C [listing 3 of 3 here] |  |  |  |  |  |  | inhibition [12]: 14.4% and 10.2%; inhibition [8]: 0% and 23.5% |
| Cc1c2c(nc3cnc4ccccc4c13)-c1cc(Cl)ccc1OC2 | > 10000 | > 10000 | > 10000 | > 10000 | > 10000 | > 10000 |  |
| Brc1ccc2c(c1)-c1nc3cnc4ccccc4c3cc1CO2 | > 10000 | > 10000 | > 10000 | > 10000 | > 10000 | > 10000 |  |
| Cc1c2c(nc3cnc4ccccc4c13)-c1cc(F)ccc1OC2 | > 10000 | > 10000 | > 10000 | > 10000 | > 10000 | > 10000 |  |
| c1ccc2c3c(ccc2c1)OCc1cc2c(cnc4ccccc42)nc1-3 | > 10000 | > 10000 | > 10000 | > 10000 | > 10000 | > 10000 |  |
| Clc1ccc2c(c1)-c1nc3cnc4ccccc4c3cc1CO2 [listing 3 of 3 here] |  |  |  |  |  |  | inhibition [12]: 1.7% and 12.3%; inhibition [8]: 0% |

Reference: ChEMBL document CHEMBL4229571, “Development of 13H-benzo[f]chromeno[4,3-b][1,7]naphthyridines and their salts as potent cytotoxic agents and topoisomerase I/IIα inhibitors” (2018)
